The test system of data set [1] is KNS-42. Briefly: Antiproliferative activity against human KNS-42 cells assessed as cell growth inhibition incubated for 72 hrs by MTT assay. Particulars: KNS-42, 72 h. Type of data set: functional, cell-based. The method, boiled down:
(§1)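 Proliferation screen run in triplicate. IC50 is the compound dose giving 50% inhibition of cell proliferation.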

The test system of data set [2] is KNS-42. Briefly: Cytotoxicity against human KNS-42 cells assessed as reduction in cell viability incubated for 72 hrs by PrestoBlue reagent based cell viability assay. Type of data set: functional. Particulars: KNS-42, 72 h. In outline: (§2)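 Viability screen run in triplicate. IC50 is the compound dose giving 50% inhibition of cell viability, taken as cytotoxicity.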

Data set [3] in a line: Cytotoxicity against human HFF-1 cells assessed as reduction in cell viability incubated for 72 hrs by PrestoBlue reagent based cell viability assay. The data set is classed as toxicity. In outline:
as §2

Data set [4] is described as follows: Antiproliferative activity against human BT-16 cells assessed as cell growth inhibition incubated for 72 hrs by MTT assay. Type of data set: functional, cell-based. Particulars: BT-16, 72 h. In outline:
as §1

Data set [5] has as its system Daoy. Briefly: Antiproliferative activity against human Daoy cells assessed as cell growth inhibition incubated for 72 hrs by MTT assay. Type of data set: functional, cell-based. In outline:
as §1

Data set [6] is described as follows: Cytotoxicity against human BT-16 cells assessed as reduction in cell viability incubated for 72 hrs by PrestoBlue reagent based cell viability assay. The data set is classed as functional. Particulars: BT-16, 72 h. The method, boiled down:
as §2

A short description of data set [7]: Cytotoxicity against human BT-12 cells assessed as reduction in cell viability incubated for 72 hrs by PrestoBlue reagent based cell viability assay. The data set is classed as functional. As to conditions: BT-12, 72 h. In outline:
as §2

In data set [8] the target is T1, Cannabinoid receptor 1 (Homo sapiens, UniProt P21554). Briefly: Antagonist activity at human CB1R expressed in mouse AtT20 cells at 10 uM by FLIPR membrane potential assay. The data set is classed as functional, cell-based. The method, boiled down: (§3)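 AtT-20 cells stably carrying human CB1R or human CB2R were pre-incubated with compound or vehicle for 60 minutes. 500 nM CP 55940 was then added and membrane potential responses were recorded. IC50 is for inhibition of the agonist response.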
T1 sequence (P21554 whole entry): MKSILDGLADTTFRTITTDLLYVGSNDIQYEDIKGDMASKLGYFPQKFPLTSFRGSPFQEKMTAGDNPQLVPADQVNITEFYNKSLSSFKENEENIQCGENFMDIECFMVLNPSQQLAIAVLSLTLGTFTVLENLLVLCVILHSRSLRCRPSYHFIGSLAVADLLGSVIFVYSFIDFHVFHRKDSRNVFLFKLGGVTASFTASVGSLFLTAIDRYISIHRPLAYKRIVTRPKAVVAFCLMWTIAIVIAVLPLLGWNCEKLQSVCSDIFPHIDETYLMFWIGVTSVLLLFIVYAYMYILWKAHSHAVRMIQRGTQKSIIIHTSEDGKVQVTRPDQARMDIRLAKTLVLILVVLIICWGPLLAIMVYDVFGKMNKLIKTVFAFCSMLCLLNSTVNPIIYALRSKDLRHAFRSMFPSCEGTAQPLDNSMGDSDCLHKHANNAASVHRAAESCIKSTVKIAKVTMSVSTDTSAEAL

Data set [9] has as its target T2, Cannabinoid receptor 2 (Homo sapiens, UniProt P34972). Briefly: Agonist activity at human CB2R expressed in mouse AtT20 cells at 10 uM by FLIPR membrane potential assay. The data set is classed as functional, cell-based. The method, boiled down: (§4)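 Agonist mode: AtT-20 cells stably transfected with human CB1R or human CB2R; membrane potential responses recorded.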

A short description of data set [10]: Octanol-water partition coefficient, logP of the compound. The data set is classed as physicochemical.
Data set [11] deals with T2, Cannabinoid receptor 2. Briefly: Antagonist activity at human CB2R expressed in mouse AtT20 cells at 10 uM by FLIPR membrane potential assay. Type of data set: functional, cell-based. In outline: as §3
A short description of data set [12]: Antiproliferative activity against human BT-12 cells assessed as cell growth inhibition incubated for 72 hrs by MTT assay. The data set is classed as functional, cell-based. Particulars: BT-12, 72 h. In outline:
as §1

Data set [13] has as its target T1, Cannabinoid receptor 1. Briefly: Agonist activity at human CB1R expressed in mouse AtT20 cells at 10 uM by FLIPR membrane potential assay. Type of data set: functional, cell-based. The method, boiled down:
as §4

Data set [14] can be described thus: Antiproliferative activity against human HFF-1 cells assessed as cell growth inhibition incubated for 72 hrs by MTT assay. The data set is classed as toxicity, cell-based. The method, boiled down: as §1
The test system of data set [15] is Daoy. Briefly: Cytotoxicity against human Daoy cells assessed as reduction in cell viability incubated for 72 hrs by PrestoBlue reagent based cell viability assay. The data set is classed as functional. In outline:
as §2

Data set [16] addresses T1, Cannabinoid receptor 1. Briefly: Antagonist activity at human CB1R expressed in mouse AtT20 cells by FLIPR membrane potential assay. Type of data set: functional, cell-based. In outline: as §3
The target of data set [17] is T2, Cannabinoid receptor 2. Briefly: Antagonist activity at human CB2R expressed in mouse AtT20 cells by FLIPR membrane potential assay. Type of data set: functional, cell-based. The method, boiled down:
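AtT-20 cells stably transfected with human CB2R; membrane potential response read out. Antagonist mode: cells pre-incubated with vehicle or compound for 60 min, then challenged with 500 nM CP 55940. IC50 derived from inhibition of the agonist response. Not active defined as <50% inhibition at 10 μM.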

pIC50: −log10 of the molar value.

T2 sequence (P34972 whole entry): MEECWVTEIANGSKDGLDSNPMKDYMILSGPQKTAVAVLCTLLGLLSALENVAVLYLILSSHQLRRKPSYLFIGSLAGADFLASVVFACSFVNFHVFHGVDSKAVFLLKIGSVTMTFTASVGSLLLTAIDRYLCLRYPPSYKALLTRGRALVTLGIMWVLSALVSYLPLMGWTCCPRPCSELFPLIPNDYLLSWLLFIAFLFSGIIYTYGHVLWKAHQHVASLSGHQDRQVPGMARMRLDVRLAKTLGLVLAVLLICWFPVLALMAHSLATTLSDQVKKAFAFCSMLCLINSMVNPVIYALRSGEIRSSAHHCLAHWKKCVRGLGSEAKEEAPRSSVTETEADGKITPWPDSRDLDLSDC

Regarding `O=C(Nc1nc2ccccc2[nH]1)C12CC3CC(CC(C3)C1)C2`, the negative-log IC50 (pIC50) in data set [1] and in data set [2] was less than 5.00 each time.

Turning to `O=C(NC12CC3CC(CC(C3)C1)C2)c1ccc(NC(=O)c2cc3c(F)cc(F)cc3[nH]2)cc1`, the pIC50 in [1] and in [2] was less than 5.00 throughout.

As to `O=C(CNC(=O)c1cc2c(F)cc(F)cc2[nH]1)NC12CC3CC(CC(C3)C1)C2`, the pIC50 in data set [1] and in [2] was less than 5.00 in each case.

Consider `O=C(NC12CC3CC(CC(C3)C1)C2)c1nc2ccccc2[nH]1`, for which the pIC50 in [1] and in [2] was less than 5.00 each time.

Take `O=C(NCc1ccccc1)c1cc2c(F)cc(F)cc2[nH]1`: the half-maximal inhibitory concentration (IC50) at 72 h worked out at 119 µM in data set [3] and 65 µM in [14]. Moreover, the pIC50 was 5.22 in data set [4]; less than 5.00 in data set [5]; 5.74 in data set [6]; 5.01 in [1]; 6.05 in data set [7]; 5.13 in data set [12]. Further, the pIC50 is 5.08 in data set [2] and less than 5.00 in data set [15]. Further, the inhibition in data set [8] and in data set [11] was less than 50% each time. In addition, the Activity in data set [9] and in data set [13] was less than 50% each time. The molecule further yielded a logP in data set [10] of 3.17.

With `O=C(NCc1ccc(F)cc1)c1cc2c(F)cc(F)cc2[nH]1`, the IC50 at 72 h in data set [3] amounted to 281 µM; in [14] it was 40 µM. The pIC50 was 5.01 in data set [4]; less than 5.00 in data set [5]; 5.26 in data set [6]; 5.36 in data set [1]; 5.03 in [7]; 5.05 in [12]. Also, the pIC50 is 5.47 in [2] and 5.39 in data set [15]. Besides, the inhibition in data set [8] and in data set [11] was less than 50% throughout. Moreover, the Activity in data set [9] and in data set [13] was less than 50% each time. The molecule further registered a logP in data set [10] of 3.23.

In the case of `O=C(NC12CC3CC(CC(C3)C1)C2)c1cc(=O)c2ccc(Br)cc2[nH]1`, the negative logarithm of the IC50 (pIC50) in data set [1] and in [2] was less than 5.00 in each case.

`O=C(NC12CC3CC(CC(C3)C1)C2)c1cc2ccccc2n1CCCCO`: the pIC50 in data set [1] is less than 5.00; in [2], 5.32.

Consider `O=C(CC12CC3CC(CC(C3)C1)C2)Nc1nc2ccccc2[nH]1`, for which the values for the pIC50 in data set [1] and in [2] were 5.19 and less than 5.00, respectively.

In the case of `Cc1c(C(=O)c2cccc3ccccc23)c2cccc3c2n1[C@@H](CN1CCOCC1)CO3`, the IC50 at 72 h in [3] turned out to be 0.023 µM; in data set [14], 1.82 µM. Moreover, the pIC50 is 5.34 in data set [4]; 5.22 in [5]; 5.32 in [6]; 5.09 in data set [1]; 5.07 in data set [7]; 5.03 in data set [12]. For the same molecule, the results for the pIC50 in [2] and in data set [15] were 5.10 and less than 5.00, respectively. Moreover, the logP in data set [10] was 4.13.

Take `COc1cccc(CNC(=O)c2cc3c(F)cc(F)cc3[nH]2)c1OC`: the pIC50 in [1] and in [2] was less than 5.00 in each case.

For the molecule `O=C(NCCc1ccc2c(c1)OCO2)c1cc2c(F)cc(F)cc2[nH]1`, the results for the concentration for half-maximal inhibition (IC50) at 72 h in data set [3] and in [14] were 81 µM and 6.98 µM, respectively. In addition, the pIC50 was 5.12 in data set [4]; 5.00 in data set [5]; 5.57 in [6]; 5.54 in data set [1]; 5.22 in data set [7]; 5.39 in data set [12]. In addition, the negative-log IC50 (pIC50) in [2] was 5.63; in data set [16] it was 6.43; in [15], 5.44. The Activity in data set [9] and in data set [13] was less than 50% in each case. The same molecule came in with a logP in data set [10] of 3.02. The inhibition in data set [11] was less than 50%.

Consider `CCCC(C)(C)c1ccc2c(c1)OC(C)(C)[C@@H]1CC=C(C)C[C@@H]21`, for which the pIC50 in data set [1] and in [2] was less than 5.00 each time.

Consider `O=C(NCc1ccc2c(c1)OCO2)c1cc2c(F)cc(F)cc2[nH]1`, for which the pIC50 in [1] and in [2] was less than 5.00 in each case.

Turning to `O=C(NC12CC3CC(CC(C3)C1)C2)c1c[nH]c2cc(Cl)cc(Cl)c2c1=O`, the pIC50 was 5.04 in data set [1] and less than 5.00 in data set [2].

Turning to `Cc1cccc(CNC(=O)c2cc3c(F)cc(F)cc3[nH]2)c1`, the pIC50 in data set [1] and in data set [2] was less than 5.00 throughout.

As to `O=C(NC12CC3CC(CC(C3)C1)C2)c1n[nH]c2ccccc12`, the pIC50 in [1] and in data set [2] was less than 5.00 each time.

`O=C(NC12CC3CC(CC(C3)C1)C2)c1c[nH]c2c(Cl)ccc(Cl)c2c1=O`: the IC50 at 72 h in data set [3] was 7.04 µM; in data set [14] it was 3.85 µM. In addition, the negative logarithm of the IC50 (pIC50) in [4] was 5.31; in data set [5], 5.33; in data set [6], 5.71; in data set [1], 5.53; in data set [7] it was 5.29; in data set [17], 5.89. Besides, the negative-log IC50 (pIC50) in data set [12] was 5.44; in [2] it was 5.04; in data set [15] it was 5.81. In data set [8], this molecule yielded an inhibition of less than 50%. For the same molecule, the Activity in data set [9] and in [13] was less than 50% in each case.

As for `O=C(NC12CC3CC(CC(C3)C1)C2)c1cc(=O)c2c(Cl)cc(Cl)cc2[nH]1`, the negative logarithm of the IC50 (pIC50) in data set [1] and in data set [2] was less than 5.00 throughout.

On to `O=C(NC12CC3CC(CC(C3)C1)C2)c1c[nH]c2cc(Br)ccc2c1=O`, for which the pIC50 in [1] and in [2] was less than 5.00 in each case.

Turning to `O=C(Cc1ccc(NC(=O)c2cc3c(F)cc(F)cc3[nH]2)cc1)NC12CC3CC(CC(C3)C1)C2`, the figures for the pIC50 in data set [1] and in data set [2] were 5.31 and less than 5.00, respectively.

For `O=C(Nc1nc2ccccc2[nH]1)c1cc2c(F)cc(F)cc2[nH]1`, the IC50 at 72 h in data set [3] was 115 µM; in data set [14], 3.03 µM. Moreover, the pIC50 in [4] was 5.27; in data set [5], 5.64; in data set [6], 5.86; in [1], 5.39; in [7], 5.12; in [12], 5.75. For the same molecule, the figures for the pIC50 in data set [2] and in [15] were 5.35 and 5.99, respectively. The inhibition in data set [8] and in [11] was less than 50% in each case. The Activity in [9] and in [13] was less than 50% in each case. Also, the logP in data set [10] was 2.69.

Turning to `O=C(NC12CC3CC(CC(C3)C1)C2)c1cc(=O)c2ccc(Cl)c(Cl)c2[nH]1`, the pIC50 in data set [1] and in data set [2] was less than 5.00 each time.

For the molecule `O=C(NC12CC3CC(CC(C3)C1)C2)c1cc(=O)c2c(Cl)ccc(Cl)c2[nH]1`, the pIC50 in data set [1] and in data set [2] was less than 5.00 throughout.

Turning to `O=C(NC12CC3CC(CC(C3)C1)C2)c1c[nH]c2ccc(Cl)cc2c1=O`, the pIC50 in data set [1] and in data set [2] was less than 5.00 in each case.

For the molecule `O=C(NC12CC3CC(CC(C3)C1)C2)c1cc2ccccc2[nH]1`, the pIC50 was less than 5.00 in data set [1] and 6.48 in [2].

Turning to `O=C(NC12CC3CC(CC(C3)C1)C2)c1cc(=O)c2cc(Cl)ccc2[nH]1`, the pIC50 in data set [1] is 5.21; in [2], less than 5.00.

On to `O=C(c1cc2c(F)cc(F)cc2[nH]1)N1CCN(C(=O)C23CC4CC(CC(C4)C2)C3)CC1`, for which the pIC50 is 5.18 in [1] and 5.30 in [2]. In addition, the inhibition in data set [8] and in data set [11] was less than 50% in each case. Also, the Activity in data set [9] and in data set [13] was less than 50% in each case.

For `O=C(NC12CC3CC(CC(C3)C1)C2)c1c[nH]c2c(Cl)c(Cl)ccc2c1=O`, the pIC50 is 5.09 in [1] and less than 5.00 in data set [2].
